Data on one molecule can be found in ChEMBL document CHEMBL1153580, “Synthesis and pharmacological investigation of 3-(substituted 1-phenylethanone)-4-(substituted phenyl)-1, 2, 3, 4-tetrahydropyrimidine-5-carboxylates” (Eur J Med Chem, 2009).

Usually inhibition in vivo stands for the relative decrease from the control value, in per cent.

The structures appear in SMILES notation.

The first series deals with Rattus norvegicus. The series is described as follows: Antihypertensive activity in Norwegian albino rat assessed as inhibition of DOCA salt-induced systolic blood pressure at 10 mg/kg, po after 15 mins by non-invasive tail-cuff method. The series is classed as functional. The following applies: Artery, 0.25 h.
Consider `CCOC(=O)C1=C(C)NC(OC)N(CC(=O)c2ccc(Cl)cc2)C1c1ccc(Cl)cc1` (stereo unspecified), for which the inhibition in vivo at 10 mg/kg is 0.27%.

Another series deals with Rattus norvegicus. The series is described as follows: Antihypertensive activity in Norwegian albino rat assessed as inhibition of DOCA salt-induced systolic blood pressure at 10 mg/kg, po after 180 mins by non-invasive tail-cuff method. It is filed as functional. Particulars: Artery, 3 h. Put shortly: (§1)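 Male rats (200–250 g), uninephrectomized under pentobarbital (50 mg/kg i.p.); one week later DOCA s.c. 30–50 mg/kg/week, with 1% w/v NaCl in drinking water. Groups of six, trained in restrainer, tail warmed at 33–34 °C. Compound in 0.5% CMC, 10 mg/kg orally. Systolic pressure read by tail-cuff before dosing and from 1 h after; three readings averaged. ANOVA.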
Consider `CCOC(=O)C1=C(C)NC(OC)N(CC(=O)c2ccc(Cl)cc2)C1c1ccc(Cl)cc1` (stereo unspecified), for which the inhibition in vivo at 10 mg/kg worked out at 28.2%.

The test system of a further series is Rattus norvegicus. The series is described as follows: Antihypertensive activity in Norwegian albino rat assessed as inhibition of DOCA salt-induced systolic blood pressure at 10 mg/kg, po after 60 mins by non-invasive tail-cuff method. The series is classed as functional. The following applies: Artery, 1 h. Put shortly: as §1
In the case of `CCOC(=O)C1=C(C)NC(OC)N(CC(=O)c2ccc(Cl)cc2)C1c1ccc(Cl)cc1` (stereo unspecified), the inhibition in vivo at 10 mg/kg turned out to be 12.7%.

In another series the test system is Rattus norvegicus. In words: Antiinflammatory activity in Norwegian albino rat assessed as inhibition of carrageenan-induced paw edema at 100 mg/kg, po after administered 60 mins prior to carrageenan-challenge measured after 5 hrs. It is filed as functional.
Details: not given
In outline: (§2)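 Compound given orally as 100 mg/kg suspension in 0.5% CMC. 60 min later, carrageenan injected sub-plantar into the left hind paw. Paw volume measured within 30 s of injection, then at 1–5 h. % inhibition = [1−(Dt/Dc)]×100, where Dt and Dc are mean relative paw-volume changes in test and control. ANOVA.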
Background: The carrageenan paw model is a standard test of acute inflammation.
Turning to `CCOC(=O)C1=C(C)NC(OC)N(CC(=O)c2ccc(Cl)cc2)C1c1ccc(Cl)cc1` (stereo unspecified), the inhibition in vivo at 100 mg/kg turned out to be 42%.

In a further series the test system is Rattus norvegicus. The series is described as follows: Antihypertensive activity in Norwegian albino rat assessed as inhibition of DOCA salt-induced systolic blood pressure at 10 mg/kg, po after 300 mins by non-invasive tail-cuff method. Particulars: Artery, 5 h. It is filed as functional. In outline: as §1
Regarding `CCOC(=O)C1=C(C)NC(OC)N(CC(=O)c2ccc(Cl)cc2)C1c1ccc(Cl)cc1` (stereo unspecified), the inhibition in vivo at 10 mg/kg amounted to 37.4%.

In a further series the test system is Rattus norvegicus. The series is described as follows: Antihypertensive activity in Norwegian albino rat assessed as inhibition of DOCA salt-induced systolic blood pressure at 10 mg/kg, po after 480 mins by non-invasive tail-cuff method. The series is classed as functional. The following applies: Artery, 8 h. Put shortly:
as §1
On to `CCOC(=O)C1=C(C)NC(OC)N(CC(=O)c2ccc(Cl)cc2)C1c1ccc(Cl)cc1` (stereo unspecified), for which the inhibition in vivo at 10 mg/kg was 44.2%.

A further series concerns Rattus norvegicus. In words: Antihypertensive activity in Norwegian albino rat assessed as inhibition of DOCA salt-induced diastolic blood pressure at 10 mg/kg, po after 180 mins by invasive carotid artery cannulation method. It is filed as functional. The following applies: 3 h. In outline:
(§3)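 Male rats (200–250 g), uninephrectomized and given DOCA s.c. (30–50 mg/kg/week) with 1% NaCl drinking water. Anesthetized with pentobarbital (35 mg/kg i.p.); left carotid artery cannulated and exteriorized. After recovery and a baseline reading, compound given orally by feeding needle. Diastolic pressure recorded via transducer at 15, 30, 60, 120 and 180 min. Mean ± S.E.M.; repeated-measures ANOVA.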
With `CCOC(=O)C1=C(C)NC(OC)N(CC(=O)c2ccc(Cl)cc2)C1c1ccc(Cl)cc1` (stereo unspecified), the inhibition in vivo at 10 mg/kg stood at 38.1%.

Another series relates to Rattus norvegicus. The series is described as follows: Antihypertensive activity in Norwegian albino rat assessed as inhibition of DOCA salt-induced diastolic blood pressure at 10 mg/kg, po after 30 mins by invasive carotid artery cannulation method. It is filed as functional. The following applies: 0.5 h. Put shortly:
as §3
Take `CCOC(=O)C1=C(C)NC(OC)N(CC(=O)c2ccc(Cl)cc2)C1c1ccc(Cl)cc1` (stereo unspecified): the inhibition in vivo at 10 mg/kg was 8.92%.

A further series concerns Rattus norvegicus. In words: Antiinflammatory activity in Norwegian albino rat assessed as inhibition of carrageenan-induced paw edema at 100 mg/kg, po after administered 60 mins prior to carrageenan-challenge measured after 3 hrs. The series is classed as functional.
Details: not given
In outline: as §2
In the case of `CCOC(=O)C1=C(C)NC(OC)N(CC(=O)c2ccc(Cl)cc2)C1c1ccc(Cl)cc1` (stereo unspecified), the inhibition in vivo at 100 mg/kg came to 41%.

For the next series, the system named is Mus musculus. The series is described as follows: Analgesic activity against acetic acid-induced writhing in Swiss albino mouse assessed as protection at 20 mg/kg, po. The series is classed as functional.
Details: not given
Put shortly: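 Swiss albino mice (25–30 g), six per group, habituated 30 min individually in the test cage. Compound in 1% CMC given p.o. at 20 mg/kg. 1 h later, acetic acid injected i.p.; writhes (arching of back, body elongation, hind-limb extension) counted 5–15 min after injection. % inhibition = (n−n′)/n×100, where n and n′ are mean writhes in control and test.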
As for `CCOC(=O)C1=C(C)NC(OC)N(CC(=O)c2ccc(Cl)cc2)C1c1ccc(Cl)cc1` (stereo unspecified), the Activity is reported as 37.33%.

Another series has as its system Rattus norvegicus. In words: Antihypertensive activity in Norwegian albino rat assessed as inhibition of DOCA salt-induced diastolic blood pressure at 10 mg/kg, po after 15 mins by invasive carotid artery cannulation method. It is filed as functional. Particulars: 0.25 h. Put shortly:
as §3
Regarding `CCOC(=O)C1=C(C)NC(OC)N(CC(=O)c2ccc(Cl)cc2)C1c1ccc(Cl)cc1` (stereo unspecified), the inhibition in vivo at 10 mg/kg stood at 1.84%.

The next series relates to Rattus norvegicus. In words: Antihypertensive activity in Norwegian albino rat assessed as inhibition of DOCA salt-induced systolic blood pressure at 10 mg/kg, po after 420 mins by non-invasive tail-cuff method. Particulars: Artery, 7 h. It is filed as functional. Put shortly:
as §1
For the molecule `CCOC(=O)C1=C(C)NC(OC)N(CC(=O)c2ccc(Cl)cc2)C1c1ccc(Cl)cc1` (stereo unspecified), the inhibition in vivo at 10 mg/kg turned out to be 44%.

The subject of the next series is Rattus norvegicus. The series is described as follows: Gastrointestinal toxicity in albino rat assessed as ulcerogenic index at 50 mg/kg, po. It is filed as organism-based. Also on record: dose 50 mg/kg, route oral. Particulars: in vivo. In outline: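 Albino rats (150–200 g), six per group, food but not water withheld 24 h. Compound given p.o. at 50 mg/kg; controls received 1% methyl cellulose. Rats fed 17 h, then killed; stomach opened along greater curvature and examined under 4× magnifier. Lesions scored as large (>2 mm), small (1–2 mm) or punctiform (<1 mm). Severity index = treated mean score minus control mean score.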
Regarding `CCOC(=O)C1=C(C)NC(OC)N(CC(=O)c2ccc(Cl)cc2)C1c1ccc(Cl)cc1` (stereo unspecified), the UI was found to be 0.2.

A further series concerns Rattus norvegicus. In words: Antiinflammatory activity in Norwegian albino rat assessed as inhibition of carrageenan-induced paw edema at 100 mg/kg, po after administered 60 mins prior to carrageenan-challenge measured after 1 hr. The series is classed as functional.
Details: not given
In outline: as §2
For the molecule `CCOC(=O)C1=C(C)NC(OC)N(CC(=O)c2ccc(Cl)cc2)C1c1ccc(Cl)cc1` (stereo unspecified), the inhibition in vivo at 100 mg/kg worked out at 39.8%.

The test system of another series is Rattus norvegicus. The series is described as follows: Antihypertensive activity in Norwegian albino rat assessed as inhibition of DOCA salt-induced systolic blood pressure at 10 mg/kg, po after 240 mins by non-invasive tail-cuff method. It is filed as functional. Particulars: Artery, 4 h. Put shortly: as §1
As to `CCOC(=O)C1=C(C)NC(OC)N(CC(=O)c2ccc(Cl)cc2)C1c1ccc(Cl)cc1` (stereo unspecified), the inhibition in vivo at 10 mg/kg amounted to 35.5%.

The subject of a further series is Rattus norvegicus. The series is described as follows: Antihypertensive activity in Norwegian albino rat assessed as inhibition of DOCA salt-induced diastolic blood pressure at 10 mg/kg, po after 60 mins by invasive carotid artery cannulation method. Particulars: 1 h. It is filed as functional. Put shortly: as §3
On to `CCOC(=O)C1=C(C)NC(OC)N(CC(=O)c2ccc(Cl)cc2)C1c1ccc(Cl)cc1` (stereo unspecified), for which the inhibition in vivo at 10 mg/kg is 23.3%.

The next series deals with Rattus norvegicus. In words: Antihypertensive activity in Norwegian albino rat assessed as inhibition of DOCA salt-induced diastolic blood pressure at 10 mg/kg, po after 240 mins by invasive carotid artery cannulation method. The series is classed as functional. The following applies: 4 h.
With `CCOC(=O)C1=C(C)NC(OC)N(CC(=O)c2ccc(Cl)cc2)C1c1ccc(Cl)cc1` (stereo unspecified), the inhibition in vivo at 10 mg/kg turned out to be 46.3%.

The test system of the next series is Rattus norvegicus. In words: Antihypertensive activity in Norwegian albino rat assessed as inhibition of DOCA salt-induced diastolic blood pressure at 10 mg/kg, po after 120 mins by invasive carotid artery cannulation method. The following applies: 2 h. It is filed as functional. Put shortly: as §3
In the case of `CCOC(=O)C1=C(C)NC(OC)N(CC(=O)c2ccc(Cl)cc2)C1c1ccc(Cl)cc1` (stereo unspecified), the inhibition in vivo at 10 mg/kg was determined as 30.6%.

Another series concerns Rattus norvegicus. In words: Antihypertensive activity in Norwegian albino rat assessed as inhibition of DOCA salt-induced systolic blood pressure at 10 mg/kg, po after 30 mins by non-invasive tail-cuff method. The series is classed as functional. Particulars: Artery, 0.5 h.
With `CCOC(=O)C1=C(C)NC(OC)N(CC(=O)c2ccc(Cl)cc2)C1c1ccc(Cl)cc1` (stereo unspecified), the inhibition in vivo at 10 mg/kg worked out at 6.45%.

The subject of the next series is Rattus norvegicus. The series is described as follows: Antihypertensive activity in Norwegian albino rat assessed as inhibition of DOCA salt-induced systolic blood pressure at 10 mg/kg, po after 360 mins by non-invasive tail-cuff method. It is filed as functional. Particulars: Artery, 6 h. Put shortly:
as §1
Consider `CCOC(=O)C1=C(C)NC(OC)N(CC(=O)c2ccc(Cl)cc2)C1c1ccc(Cl)cc1` (stereo unspecified), for which the inhibition in vivo at 10 mg/kg was 39.8%.

Another series has as its system Rattus norvegicus. The series is described as follows: Antihypertensive activity in Norwegian albino rat assessed as inhibition of DOCA salt-induced systolic blood pressure at 10 mg/kg, po after 120 mins by non-invasive tail-cuff method. The series is classed as functional. Particulars: Artery, 2 h. Put shortly:
as §1
As for `CCOC(=O)C1=C(C)NC(OC)N(CC(=O)c2ccc(Cl)cc2)C1c1ccc(Cl)cc1` (stereo unspecified), the inhibition in vivo at 10 mg/kg came out at 19.6%.
